# Reference: ChEMBL document CHEMBL1122704, “Syntheses and anthelmintic activity of alkyl 5(6)-(substituted-carbamoyl)- and 5(6)-(disubstituted-carbamoyl)benzimidazole-2-carbamates and related compounds” (1984)
# Activity calls are given as the source filed them. The calls are words filed in the database; no cut-off is given here.
# Tests used:
# [1] = tested on: Ancylostoma ceylanicum; assay: Compound was evaluated for the biological activity against Ancylostoma ceylanicum in hamsters at the 250 mg/kg; format: functional
# Summary of the method: (§1)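 Hamsters of either sex (40–60 g) infected orally with 60 third-stage larvae. Test compound given orally as a single dose on day 20 ± 1 postinfection, starting at 250 mg/kg × 1. Lower doses were used for active compounds to establish dose–response. Method of Ray et al. as modified locally.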
# [2] = tested on: Nippostrongylus brasiliensis; assay: (§2) Anti-nematode activity against Nippostrongylus brasiliensis in rats at 250 mg/kg; Insignificant activity.; format: functional
# [3] = tested on: Rattus norvegicus; assay: Compound was evaluated for the biological activity against Hymenolepsis nana (rats) at the 250 mg/kg; format: functional
# Summary of the method: (§3)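 Male rats (25–35 g) infected orally with 200 viable eggs. Infection confirmed by ovoscopic examination on days 17–20 postinoculation. Positive rats dosed orally on day 20 ± 1, initially 250 mg/kg × 1, then lower doses for dose–response. Method of Steward.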
# [4] = tested on: Rattus norvegicus; assay: Compound was evaluated for the biological activity against Hymenolepsis nana (rats) at the 200 mg/kg; format: functional; summary of the method: as §3
# [5] = tested on: Cricetinae gen. sp.; assay: Compound was evaluated for the biological activity against Ancylostoma ceylanicum in hamsters at the 250 mg/kg; insignificant activity; format: functional, organism-based; set-up: dose 250 mg/kg; conditions: Cricetulus griseus; summary of the method: as §1
# [6] = tested on: Rattus norvegicus; assay: Compound was evaluated for the biological activity against Hymenolepsis nana (rats) at the 250 mg/kg; insignificant activity; format: functional, organism-based; set-up: dose 250 mg/kg; summary of the method: as §3
# [7] = tested on: Cricetinae gen. sp.; assay: Compound was evaluated for the biological activity against Ancylostoma ceylanicum (hamsters and dogs) at the 50 mg/kg; format: functional, Cricetulus griseus
# [8] = tested on: Cricetinae gen. sp.; assay: Compound was evaluated for the biological activity against Ancylostoma ceylanicum in hamsters at the 100 mg/kg; format: functional, Cricetulus griseus; summary of the method: as §1
# [9] = tested on: Rattus norvegicus; assay: Compound was evaluated for the biological activity against Hymenolepsis nana (rats) at the 50 mg/kg; format: functional; summary of the method: as §3
# [10] = tested on: Rattus norvegicus; assay: Compound was evaluated for the biological activity against Nippostrongylus brasiliensis (rats) at the 100 mg/kg; format: functional
# Summary of the method: (§4)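 Male rats (25–40 g) inoculated subcutaneously with 500 larvae taken from 6–8-day-old fecal culture. Compounds given orally on day 9 postinfection at 250 mg/kg × 3, with lower doses as follow-up for active compounds. Steward technique as modified by Katiyar and Sen.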
# [11] = tested on: Rattus norvegicus; assay: Compound was evaluated for the biological activity against Nippostrongylus brasiliensis in rats at the 250 mg/kg; format: functional; summary of the method: as §4
# [12] = as §2; format: functional
# [13] = tested on: Felis catus; assay: Efficiency against Ancylostoma tubaeformis (hookworm) in cat at the 10 x 3 mg/kg; inactive; format: functional, organism-based; set-up: dose 3 mg/kg; conditions: at 3 mg/kg
# [14] = tested on: Felis catus; assay: Efficiency against Ancylostoma tubaeformis (hookworm) in cat at the 25 x 3 mg/kg; format: functional
# [15] = tested on: Canis familiaris; assay: Efficiency against Ancylostoma ceylanicum (hookworm) in dog at the 10 x 3 mg/kg; format: functional, Canis lupus familiaris
# [16] = tested on: Canis familiaris; assay: Efficiency against Ancylostoma ceylanicum (hookworm) in dog at the 25 x 3 mg/kg; format: functional, Canis lupus familiaris
# [17] = tested on: Cricetinae gen. sp.; assay: Compound was evaluated for the biological activity against Ancylostoma ceylanicum in hamsters at the 100-6.25 mg/kg; format: functional, Cricetulus griseus; summary of the method: as §1
# [18] = tested on: Cricetinae gen. sp.; assay: Compound was evaluated for the biological activity against Ancylostoma ceylanicum in hamsters at the 3.12 mg/kg; format: functional, Cricetulus griseus; summary of the method: as §1
# [19] = tested on: Mus musculus; assay: Efficiency against Syphacia obvelata (pinworm) in mouse at the 12.5 x 3 mg/kg; format: functional
# Summary of the method: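 Adult mice of both sexes (20–30 g) with pinworm infection, assessed by Standon's method. Oral dosing started at 25 mg/kg × 3, followed by lower doses for active compounds. Mebendazole at 50 mg/kg × 3 served as positive control.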
# [20] = tested on: Rattus norvegicus; assay: Compound was evaluated for the biological activity against Hymenolepsis nana (rats) at the 100-50 mg/kg; format: functional; summary of the method: as §3
# [21] = tested on: Rattus norvegicus; assay: Compound was evaluated for the biological activity against Hymenolepsis nana (rats) at the 25 mg/kg; format: functional; summary of the method: as §3
# [22] = tested on: Rattus norvegicus; assay: Compound was evaluated for the biological activity against Nippostrongylus brasiliensis in rats at the 100-50 mg/kg; format: functional; summary of the method: as §4
# [23] = tested on: Rattus norvegicus; assay: Compound was evaluated for the biological activity against Nippostrongylus brasiliensis in rats at the 25 mg/kg; format: functional; summary of the method: as §4
# [24] = tested on: Rattus norvegicus; assay: Efficiency against L carinii (filarid worm) in cotton (against adults) rat at the 30 x 5 mg/kg (ip); format: functional
# [25] = tested on: Rattus norvegicus; assay: Efficiency against L carinii (filarid worm) in cotton (against both microfilariae and adults) rat at the 10 x 5 mg/kg (ip); inactive; format: functional, organism-based; set-up: dose 5 mg/kg; conditions: at 5 mg/kg
# [26] = tested on: Rattus norvegicus; assay: Efficiency against L carinii (filarid worm) in cotton (against both microfilariae and adults) rat at the 50 x 5 mg/kg (po); inactive; format: functional, organism-based; set-up: dose 5 mg/kg; conditions: at 5 mg/kg
# [27] = tested on: Rattus norvegicus; assay: Efficiency against L carinii (filarid worm) in cotton (against microfilariae and inactive against adults) rat at 100 x 5 mg/kg (po); format: functional
# [28] = tested on: Rattus norvegicus; assay: Efficiency against L carinii (filarid worm) in cotton (on adults) rat at the 30 x 5 mg/kg (ip); format: functional
# [29] = tested on: Rattus norvegicus; assay: Efficiency against L carinii (filarid worm) in cotton (on microfilariae) rat at the 30 x 5 mg/kg (ip); format: functional
# [30] = tested on: Canis familiaris (dog); assay: Efficiency against Toxocara species. (Ascaris) in dog at the 25 x 3 mg/kg
# [31] = tested on: Canis familiaris (dog); assay: Efficiency against Taenia species. (tapeworm) in dog at the 25 x 3 mg/kg; inactive; conditions: at 3 mg/kg
# [32] = tested on: Rattus norvegicus; assay: Compound was evaluated for the biological activity against Hymenolepsis nana (rats) aat the 250 mg/kg; format: functional; summary of the method: as §3
# [33] = tested on: Rattus norvegicus; assay: Compound was evaluated for the biological activity against Hymenolepsis nana (rats) at the 100 mg/kg; format: functional; summary of the method: as §3
# [34] = tested on: Rattus norvegicus; assay: Compound was evaluated for the biological activity against Hymenolepsis nana (rats)at the 250 mg/kg; insignificant activity; format: functional, organism-based; set-up: dose 250 mg/kg; summary of the method: as §3
# [35] = tested on: Cricetinae gen. sp.; assay: Compound was evaluated for the biological activity against Ancylostoma ceylanicum in hamsters at the 50 mg/kg; format: functional, Cricetulus griseus; summary of the method: as §1
compound,measurement,setting,value
CNC(=O)c1ccc2[nH]c(NC(=O)OC)nc2c1,Activity,[1],95%
same,Activity,[2],inactive
same,Activity,[3],100%
CCCCCCCCNC(=O)c1ccc2[nH]c(NC(=O)OC)nc2c1,Activity,[1],100%
same,Activity,[4],100%
same,Activity,[2],inactive
COC(=O)Nc1nc2cc(C(=O)Nc3nccs3)ccc2[nH]1,Activity,[5],inactive
same,Activity,[6],inactive
same,Activity,[2],inactive
COC(=O)Nc1nc2cc(C(=O)Nc3ccccn3)ccc2[nH]1,Activity,[1],95%
same,Activity,[6],inactive
same,Activity,[2],inactive
COC(=O)Nc1nc2cc(C(=O)N(C(C)C)C(C)C)ccc2[nH]1,Activity,[7],88.8%
same,Activity,[8],100%
same,Activity,[1],100%
same,Activity,[9],100%
same,Activity,[10],100%
same,Activity,[11],100%
same,Activity,[3],100%
COC(=O)Nc1nc2cc(C(=O)Nc3nc4ccc(OC)cc4s3)ccc2[nH]1,Activity,[5],inactive
same,Activity,[6],inactive
same,Activity,[12],86.6%
COC(=O)Nc1nc2cc(C(=O)N3CCN(c4ccccn4)CC3)ccc2[nH]1,Efficiency,[13],inactive
same,Efficiency,[14],100%
same,Efficiency,[15],100%
same,Efficiency,[16],100%
same,Activity,[17],100%
same,Activity,[1],100%
same,Activity,[18],88%
same,Efficiency,[19],100%
same,Activity,[20],100%
same,Activity,[21],100%
same,Activity,[22],100%
same,Activity,[23],60%
same,Activity,[11],100%
same,Efficiency,[24],100%
same,Efficiency,[25],inactive
same,Efficiency,[26],inactive
same,Efficiency,[27],94.8%
same,Efficiency,[28],100%
same,Efficiency,[29],97%
same,Activity,[3],100%
same,Efficiency,[30],100%
same,Efficiency,[31],inactive
COC(=O)Nc1nc2cc(C(=O)N3CCN(c4ccccc4)CC3)ccc2[nH]1,Activity,[17],100%
same,Activity,[1],100%
same,Activity,[18],77%
same,Activity,[32],100%
same,Activity,[33],100%
same,Activity,[9],100%
same,Activity,[22],100%
same,Activity,[23],86.6%
same,Activity,[11],100%
COC(=O)Nc1nc2cc(C(=O)N3CCCCC3)ccc2[nH]1,Activity,[1],100%
same,Activity,[34],inactive
COC(=O)Nc1nc2cc(C(=O)Nc3ncc(C)s3)ccc2[nH]1,Activity,[1],100%
same,Activity,[33],100%
same,Activity,[2],inactive
same,Activity,[3],100%
COC(=O)Nc1nc2cc(C(=O)Nc3ccncc3)ccc2[nH]1,Activity,[1],75%
same,Activity,[6],inactive
same,Activity,[2],inactive
COC(=O)Nc1nc2cc(C(=O)N3CCOCC3)ccc2[nH]1,Activity,[17],100%
same,Activity,[1],100%
same,Activity,[18],83%
same,Activity,[33],100%
same,Activity,[9],100%
same,Activity,[22],100%
same,Activity,[23],50%
same,Activity,[11],100%
same,Activity,[3],100%
COC(=O)Nc1nc2cc(NC(=O)c3ccc(C(=O)Nc4ccc5[nH]c(NC(=O)OC)nc5c4)cc3)ccc2[nH]1,Activity,[1],100%
same,Activity,[35],66.6%
same,Activity,[6],inactive
same,Activity,[2],inactive
CCOC(=O)Nc1nc2cc(C(=O)Nc3ccccc3)ccc2[nH]1,Activity,[1],50%
same,Activity,[6],inactive
same,Activity,[2],inactive
